Measured values reported in ChEMBL document CHEMBL1926630, “Structure-activity relationships of chalcone analogs as potential inhibitors of ADP- and collagen-induced platelet aggregation” (2011).

Legend:
[1] = Antiplatelet activity against New Zealand white rabbit platelets assessed as inhibition of collagen-induced platelet aggregation at 50 ug/mL treated 2 mins before collagen challenge measured after 4 mins by turbidimetric analysis; type: functional; conditions: Oryctolagus cuniculus
Procedure, shortened: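 Rabbit washed platelets (EDTA-treated PRP, washed in Ca²⁺-free Tyrode's with BSA, heparin and apyrase at 37 °C for 20 min) were resuspended in 1 mM Ca²⁺ Tyrode's at 2.5 × 10⁸/mL. Compound or DMSO vehicle (final 0.5%) was added for 2 min at 37 °C with 900 rpm stirring before collagen. Read-out was peak transmission increase within 4 min, expressed as inhibition relative to vehicle.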

[2] = Antiplatelet activity against New Zealand white rabbit platelets assessed as inhibition of ADP-induced platelet aggregation at 50 ug/mL treated 2 mins before ADP challenge measured after 4 mins by turbidimetric analysis; type: functional; conditions: Oryctolagus cuniculus
Procedure, shortened: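 Washed platelets from ear-vein blood (acid-citrate dextrose), washed in Ca²⁺-free Tyrode's with BSA, heparin and apyrase, resuspended in Tyrode's with 1 mM Ca²⁺ at 2.5 × 10⁸/mL. Stirred at 900 rpm, preincubated 2 min at 37 °C with compound or vehicle (DMSO, final 0.5%), then challenged with 20 μM ADP. Maximal light-transmission rise within 4 min; inhibition computed versus vehicle.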

cells [3] = conditions: Oryctolagus cuniculus, New Zealand white, Platelet, read-out: INH
cells [4] = conditions: Oryctolagus cuniculus, New Zealand white, Platelet, read-out: INH; remark: listed apart in the source

O=C(/C=C/c1ccccn1)c1ccc(CN2CCOCC2)c(O)c1CN1CCOCC1
inhibition at 50 µg/mL [1]: 100%
inhibition at 50 µg/mL [2]: 100%

O=C(/C=C/c1cccnc1)c1ccc(O)c(CN2CCOCC2)c1
inhibition at 50 µg/mL [1]: 56.4%
inhibition at 50 µg/mL [2]: 100%

O=C(/C=C/c1cccnc1)c1ccc(CN2CCOCC2)c(O)c1
inhibition at 50 µg/mL [1]: 95.3%
inhibition at 50 µg/mL [2]: 100%

O=C(/C=C/c1ccco1)c1ccc(O)c(CN2CCOCC2)c1
inhibition at 50 µg/mL [1]: 4.7%
inhibition at 50 µg/mL [2]: 18.4%

C=CCOc1ccc(C(=O)/C=C/c2cc(OC)c(OC)c(OC)c2)c(O)c1
inhibition at 50 µg/mL [1]: 43.2%
inhibition at 50 µg/mL [2]: 70.4%

O=C(/C=C/c1ccccn1)c1ccc(O)c(CN2CCOCC2)c1
inhibition at 50 µg/mL [1]: 63.5%
inhibition at 50 µg/mL [2]: 99.3%

C=CCOc1ccc(C(=O)/C=C/c2cccc(OC)c2OC)c(O)c1
inhibition at 50 µg/mL [1]: 44.7%
inhibition at 50 µg/mL [2]: 30.8%

COc1ccc(/C=C/C(=O)c2ccc(OCC=C(C)C)cc2O)cc1OC
inhibition at 50 µg/mL [1]: 10.3%
inhibition at 50 µg/mL [2]: 24.3%

COc1cc(OC)c(OC)cc1/C=C/C(=O)c1ccc(OCC=C(C)C)cc1O
inhibition at 50 µg/mL [1]: 4%
inhibition at 50 µg/mL [2]: 15.7%

COc1ccc(/C=C/C(=O)c2ccc(OCC=C(C)C)cc2O)c(OC)c1
inhibition at 50 µg/mL [1]: 39.2%
inhibition at 50 µg/mL [2]: 42.7%

COc1cc(O)c(C(=O)/C=C/c2ccccc2)cc1CN1CCOCC1
inhibition at 50 µg/mL [1]: 29.2%
inhibition at 50 µg/mL [2]: 97.2%

Cc1ccsc1/C=C/C(=O)c1ccc(O)c(CN2CCOCC2)c1
inhibition at 50 µg/mL [1]: 12.5%
inhibition at 50 µg/mL [2]: 21.4%

O=C(/C=C/c1ccccc1)c1ccc(O)c(CN2CCOCC2)c1
inhibition at 50 µg/mL [1]: 20.3%
inhibition at 50 µg/mL [2]: 34.2%

Cc1ccsc1/C=C/C(=O)c1cccc(O)c1CN1CCOCC1
inhibition at 50 µg/mL [1]: 65.5%
inhibition at 50 µg/mL [2]: 79.1%

O=C(/C=C/c1ccccc1)c1cccc(O)c1CN1CCOCC1
inhibition at 50 µg/mL [1]: 89.8%
inhibition at 50 µg/mL [2]: 100%

O=C(/C=C/c1ccco1)c1cccc(O)c1CN1CCOCC1
inhibition at 50 µg/mL [1]: 60.8%
inhibition at 50 µg/mL [2]: 100%

CCOc1cc(O)c(C(=O)/C=C/c2cccnc2)cc1CN1CCOCC1
inhibition at 50 µg/mL [1]: 46.9%
inhibition at 50 µg/mL [2]: 100%

CCOc1cc(O)c(C(=O)/C=C/c2sccc2C)cc1CN1CCOCC1
inhibition at 50 µg/mL [1]: 0%
inhibition at 50 µg/mL [2]: 32.3%

O=C(/C=C/c1ccncc1)c1ccc(O)c(CN2CCOCC2)c1
inhibition at 50 µg/mL [1]: 79.4%
inhibition at 50 µg/mL [2]: 100%

O=C(/C=C/c1ccccn1)c1cc(CN2CCOCC2)c(O)c(CN2CCOCC2)c1
inhibition at 50 µg/mL [1]: 78.6%
inhibition at 50 µg/mL [2]: 100%

CC(C)=CCOc1ccc(C(=O)/C=C/c2sccc2C)c(O)c1CN1CCOCC1
inhibition at 50 µg/mL [1]: 11.1%
inhibition at 50 µg/mL [2]: 14.2%

COC(=O)[C@H](c1ccccc1Cl)N1CCc2sccc2C1 [CLOPIDOGREL]
inhibition at 9.6 µg/mL (cells [3]): 3.5%
inhibition at 9.6 µg/mL (cells [4]): 85.2%

COc1ccc(OC)c(/C=C/C(=O)c2ccc(OCC=C(C)C)cc2O)c1
inhibition at 50 µg/mL [1]: 14.9%
inhibition at 50 µg/mL [2]: 22.8%

C=CCOc1ccc(C(=O)/C=C/c2ccc3c(c2)OCO3)c(O)c1
inhibition at 50 µg/mL [1]: 7.9%
inhibition at 50 µg/mL [2]: 21.4%

COc1cc(O)c(C(=O)/C=C/c2cccs2)cc1CN1CCOCC1
inhibition at 50 µg/mL [1]: 11.1%
inhibition at 50 µg/mL [2]: 26.4%

CC(C)=CCOc1ccc(C(=O)/C=C/c2ccc3c(c2)OCO3)c(O)c1
inhibition at 50 µg/mL [1]: 17.3%
inhibition at 50 µg/mL [2]: 20%

C=CCOc1ccc(C(=O)/C=C/c2cc(OC)ccc2OC)c(O)c1
inhibition at 50 µg/mL [1]: 57.2%
inhibition at 50 µg/mL [2]: 33.6%

O=C(/C=C/c1cccs1)c1cccc(O)c1CN1CCOCC1
inhibition at 50 µg/mL [1]: 83.5%
inhibition at 50 µg/mL [2]: 100%

CC(C)Oc1ccc(C(=O)/C=C/c2cccs2)c(O)c1CN1CCOCC1
inhibition at 50 µg/mL [1]: 3.2%
inhibition at 50 µg/mL [2]: 29%

CCOc1cc(O)c(C(=O)/C=C/c2ccccn2)cc1CN1CCOCC1
inhibition at 50 µg/mL [1]: 43%
inhibition at 50 µg/mL [2]: 100%

C=CCOc1ccc(C(=O)/C=C/c2ccc(OC)cc2OC)c(O)c1
inhibition at 50 µg/mL [1]: 53.4%
inhibition at 50 µg/mL [2]: 35.2%

C=CCOc1ccc(C(=O)/C=C/c2ccc(OC)cc2)c(O)c1
inhibition at 50 µg/mL [1]: 5.5%
inhibition at 50 µg/mL [2]: 24.9%

COc1ccc(/C=C/C(=O)c2ccc(OCC=C(C)C)cc2O)cc1
inhibition at 50 µg/mL [1]: 17.3%
inhibition at 50 µg/mL [2]: 25.7%

O=C(/C=C/c1cccs1)c1ccc(O)c(CN2CCOCC2)c1
inhibition at 50 µg/mL [1]: 25%
inhibition at 50 µg/mL [2]: 23.4%

COc1ccc(/C=C/C(=O)c2cccnc2)c(CN2CCCCC2)c1O
inhibition at 50 µg/mL [1]: 98.4%
inhibition at 50 µg/mL [2]: 100%

COc1cc(/C=C/C(=O)c2ccc(OCC=C(C)C)cc2O)cc(OC)c1
inhibition at 50 µg/mL [1]: 8.7%
inhibition at 50 µg/mL [2]: 20.7%

Cc1ccsc1/C=C/C(=O)c1cc(CN2CCOCC2)c(O)c(CN2CCOCC2)c1
inhibition at 50 µg/mL [1]: 50%
inhibition at 50 µg/mL [2]: 24.9%

Cc1ccc(/C=C/C(=O)c2ccc(O)c(CN3CCOCC3)c2)o1
inhibition at 50 µg/mL [1]: 0%
inhibition at 50 µg/mL [2]: 12.8%

COc1ccc(C(=O)/C=C/c2ccccn2)c(O)c1CN1CCOCC1
inhibition at 50 µg/mL [1]: 93.7%
inhibition at 50 µg/mL [2]: 100%

CCOc1cc(O)c(C(=O)/C=C/c2ccco2)cc1CN1CCOCC1
inhibition at 50 µg/mL [1]: 0%
inhibition at 50 µg/mL [2]: 22.5%

COc1ccc(/C=C/C(=O)c2cc(CN3CCOCC3)c(OC)cc2O)cc1
inhibition at 50 µg/mL [1]: 7.1%
inhibition at 50 µg/mL [2]: 36.7%

C=CCOc1ccc(C(=O)/C=C/c2ccccc2)c(O)c1
inhibition at 50 µg/mL [1]: 6.3%
inhibition at 50 µg/mL [2]: 25.6%

COc1ccc(/C=C/C(=O)c2ccc(OCC=C(C)C)cc2O)c(OC)c1OC
inhibition at 50 µg/mL [1]: 12.6%
inhibition at 50 µg/mL [2]: 21.4%

COc1ccc(/C=C/C(=O)c2ccco2)c(CN2CCCCC2)c1O
inhibition at 50 µg/mL [1]: 93.7%
inhibition at 50 µg/mL [2]: 100%

COc1cc(O)c(C(=O)/C=C/c2cccnc2)cc1CN1CCOCC1
inhibition at 50 µg/mL [1]: 96.1%
inhibition at 50 µg/mL [2]: 100%

CC(C)=CCOc1ccc(C(=O)/C=C/c2ccccc2)c(O)c1 [CORDOIN]
inhibition at 50 µg/mL [1]: 6.3%
inhibition at 50 µg/mL [2]: 16.4%

C=CCOc1ccc(C(=O)/C=C/c2ccc(OC)c(OC)c2OC)c(O)c1
inhibition at 50 µg/mL [1]: 14.9%
inhibition at 50 µg/mL [2]: 26.4%

COc1cccc(/C=C/C(=O)c2ccc(OCC=C(C)C)cc2O)c1OC
inhibition at 50 µg/mL [1]: 19.7%
inhibition at 50 µg/mL [2]: 21.3%

COc1cc(O)c(C(=O)/C=C/c2ccco2)cc1CN1CCOCC1
inhibition at 50 µg/mL [1]: 19.7%
inhibition at 50 µg/mL [2]: 17.2%

O=C(/C=C/c1ccccn1)c1ccc(CN2CCOCC2)c(O)c1
inhibition at 50 µg/mL [1]: 98.4%
inhibition at 50 µg/mL [2]: 100%

CCOc1cc(O)c(C(=O)/C=C/c2ccc(C)o2)cc1CN1CCOCC1
inhibition at 50 µg/mL [1]: 0%
inhibition at 50 µg/mL [2]: 16.5%

COc1ccc(/C=C/C(=O)c2cccc(C)c2)c(CN2CCOCC2)c1O
inhibition at 50 µg/mL [1]: 78%
inhibition at 50 µg/mL [2]: 100%

C=CCOc1ccc(C(=O)/C=C/c2cc(OC)c(OC)cc2OC)c(O)c1
inhibition at 50 µg/mL [1]: 0%
inhibition at 50 µg/mL [2]: 21.6%

COc1cc(/C=C/C(=O)c2ccc(OCC=C(C)C)cc2O)cc(OC)c1OC
inhibition at 50 µg/mL [1]: 7.9%
inhibition at 50 µg/mL [2]: 27.1%

CCOc1cc(O)c(C(=O)/C=C/c2ccccc2)cc1CN1CCOCC1
inhibition at 50 µg/mL [1]: 2.3%
inhibition at 50 µg/mL [2]: 39.3%

COc1ccc(/C=C/C(=O)c2ccc(C)cc2)c(CN2CCOCC2)c1O
inhibition at 50 µg/mL [1]: 57.6%
inhibition at 50 µg/mL [2]: 99.3%

COc1ccc(/C=C/C(=O)c2cccs2)c(CN2CCCCC2)c1O
inhibition at 50 µg/mL [1]: 95.2%
inhibition at 50 µg/mL [2]: 100%

COc1ccc(/C=C/C(=O)c2ccc(OCC=C(C)C)cc2O)cc1O
inhibition at 50 µg/mL [1]: 13.4%
inhibition at 50 µg/mL [2]: 23%

O=C(/C=C/c1ccncc1)c1ccc(CN2CCOCC2)c(O)c1
inhibition at 50 µg/mL [1]: 100%
inhibition at 50 µg/mL [2]: 100%

O=C(/C=C/c1ccccn1)c1ccc(O)c(CN2CCOCC2)c1O
inhibition at 50 µg/mL [1]: 12.5%
inhibition at 50 µg/mL [2]: 100%

C=CCOc1ccc(C(=O)/C=C/c2cc(OC)cc(OC)c2)c(O)c1
inhibition at 50 µg/mL [1]: 13.4%
inhibition at 50 µg/mL [2]: 30.8%

CC(C)Oc1cc(O)c(C(=O)/C=C/c2cccs2)cc1CN1CCOCC1
inhibition at 50 µg/mL [1]: 0%
inhibition at 50 µg/mL [2]: 23.4%
